Measurements published in ChEMBL document CHEMBL3098056, “Small molecule inhibitors of anthrax lethal factor toxin” (Bioorg Med Chem, 2014).

How the values were obtained:
[1] = target: Matrix metalloproteinase-9 (Homo sapiens, UniProt P14780); test: Inhibition of human MMP-9 after 60 mins by FRET assay
Summary of the method: (§1)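 MMP-1 (38 nM) or MMP-9 (13 nM) with 50 fluorogenic substrate in 50 mM MOPS pH 6.0 and 0.05% NP-40, 37 °C for 60 min (linear range 90 min). Stopped with acetic acid (0.5% final); emission at 440 nm, excitation at 340 nm.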

[2] = target: Botulinum neurotoxin type A (Clostridium botulinum, UniProt P0DPI0); test: Inhibition of Clostridium bolulinum BoNT/A assessed as cleavage of MOCAc-Lys-Lys-Val-Tyr-Pro-Tyr-Pro-Met-Glu-Lys(Dnp)-NH2 after 40 mins by FRET assay
Summary of the method: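 BoNT/A light chain (2 nM) in a 96-well FRET format. Reactions were stopped with acetic acid to 0.5% and cleaved-substrate fluorescence read at 485 nm with excitation at 398 nm. The same format served for IC50 and mechanism kinetics.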

Lethal factor [3] = target: T1, Lethal factor (Bacillus anthracis, UniProt P15917); test: Inhibition of Bacillus anthracis lethal factor assessed as MCA-KKVYPYPME[dnp]K amide cleavage after 30 mins by fluorescence plate reader analysis
T1 sequence (P15917 whole entry): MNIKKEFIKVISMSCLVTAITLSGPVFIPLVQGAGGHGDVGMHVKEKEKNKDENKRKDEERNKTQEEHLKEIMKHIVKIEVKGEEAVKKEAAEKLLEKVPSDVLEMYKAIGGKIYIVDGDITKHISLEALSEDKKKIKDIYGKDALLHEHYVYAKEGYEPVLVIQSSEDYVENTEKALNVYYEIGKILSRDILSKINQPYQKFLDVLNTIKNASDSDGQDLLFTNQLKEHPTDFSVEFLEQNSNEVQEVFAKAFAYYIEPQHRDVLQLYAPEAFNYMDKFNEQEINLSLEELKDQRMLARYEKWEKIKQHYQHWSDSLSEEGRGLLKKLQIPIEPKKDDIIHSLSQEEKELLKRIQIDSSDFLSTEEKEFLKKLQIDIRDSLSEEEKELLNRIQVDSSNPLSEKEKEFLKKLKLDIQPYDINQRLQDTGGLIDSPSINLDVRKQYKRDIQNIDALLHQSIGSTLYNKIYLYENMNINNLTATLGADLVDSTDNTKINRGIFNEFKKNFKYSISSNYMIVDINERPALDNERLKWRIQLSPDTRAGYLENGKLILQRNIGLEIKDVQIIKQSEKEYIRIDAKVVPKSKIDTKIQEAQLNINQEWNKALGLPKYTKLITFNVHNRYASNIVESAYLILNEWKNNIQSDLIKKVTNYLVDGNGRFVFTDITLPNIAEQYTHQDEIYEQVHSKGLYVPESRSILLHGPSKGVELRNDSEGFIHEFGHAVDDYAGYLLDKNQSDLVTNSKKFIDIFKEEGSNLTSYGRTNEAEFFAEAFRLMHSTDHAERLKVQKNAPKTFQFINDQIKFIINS

Interstitial collagenase = target: T2, Interstitial collagenase (Homo sapiens, UniProt P03956); test: Inhibition of human MMP-1 after 60 mins by FRET assay; summary of the method: as §1
T2 sequence (P03956 whole entry): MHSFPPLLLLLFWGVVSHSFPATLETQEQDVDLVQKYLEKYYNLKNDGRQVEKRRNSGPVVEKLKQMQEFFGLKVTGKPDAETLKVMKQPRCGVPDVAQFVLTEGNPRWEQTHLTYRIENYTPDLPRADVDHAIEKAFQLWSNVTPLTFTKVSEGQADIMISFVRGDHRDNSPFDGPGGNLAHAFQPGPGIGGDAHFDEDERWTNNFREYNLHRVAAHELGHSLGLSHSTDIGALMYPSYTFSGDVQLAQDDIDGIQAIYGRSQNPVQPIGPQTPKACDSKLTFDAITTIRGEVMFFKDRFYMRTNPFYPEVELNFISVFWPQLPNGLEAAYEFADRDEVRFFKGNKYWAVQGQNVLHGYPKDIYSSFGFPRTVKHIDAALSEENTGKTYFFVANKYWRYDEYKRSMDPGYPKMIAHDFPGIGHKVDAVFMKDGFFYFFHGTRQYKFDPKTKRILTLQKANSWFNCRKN

Lethal factor [4] = target: T1, Lethal factor; test: Inhibition of Bacillus anthracis lethal factor
Summary of the method: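 FRET-based assay: LF cleaves a SNAP-derived fluorogenic peptide, and cleavage is read as a change in fluorescence.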

Botulinum neurotoxin type A, sequence (P0DPI0 2-448 limits assumed): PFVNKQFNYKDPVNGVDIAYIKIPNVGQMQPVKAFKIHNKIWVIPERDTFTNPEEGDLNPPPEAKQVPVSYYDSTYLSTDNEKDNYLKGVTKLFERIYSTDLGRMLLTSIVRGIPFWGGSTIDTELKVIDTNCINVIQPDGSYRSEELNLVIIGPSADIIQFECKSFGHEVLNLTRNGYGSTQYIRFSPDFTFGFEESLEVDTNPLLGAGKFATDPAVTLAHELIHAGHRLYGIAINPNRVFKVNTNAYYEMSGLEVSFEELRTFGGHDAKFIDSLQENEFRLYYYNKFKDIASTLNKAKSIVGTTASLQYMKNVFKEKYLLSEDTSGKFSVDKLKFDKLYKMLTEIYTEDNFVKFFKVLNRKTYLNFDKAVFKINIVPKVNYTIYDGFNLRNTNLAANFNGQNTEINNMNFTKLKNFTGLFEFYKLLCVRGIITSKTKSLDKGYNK
Matrix metalloproteinase-9, sequence (P14780 whole entry): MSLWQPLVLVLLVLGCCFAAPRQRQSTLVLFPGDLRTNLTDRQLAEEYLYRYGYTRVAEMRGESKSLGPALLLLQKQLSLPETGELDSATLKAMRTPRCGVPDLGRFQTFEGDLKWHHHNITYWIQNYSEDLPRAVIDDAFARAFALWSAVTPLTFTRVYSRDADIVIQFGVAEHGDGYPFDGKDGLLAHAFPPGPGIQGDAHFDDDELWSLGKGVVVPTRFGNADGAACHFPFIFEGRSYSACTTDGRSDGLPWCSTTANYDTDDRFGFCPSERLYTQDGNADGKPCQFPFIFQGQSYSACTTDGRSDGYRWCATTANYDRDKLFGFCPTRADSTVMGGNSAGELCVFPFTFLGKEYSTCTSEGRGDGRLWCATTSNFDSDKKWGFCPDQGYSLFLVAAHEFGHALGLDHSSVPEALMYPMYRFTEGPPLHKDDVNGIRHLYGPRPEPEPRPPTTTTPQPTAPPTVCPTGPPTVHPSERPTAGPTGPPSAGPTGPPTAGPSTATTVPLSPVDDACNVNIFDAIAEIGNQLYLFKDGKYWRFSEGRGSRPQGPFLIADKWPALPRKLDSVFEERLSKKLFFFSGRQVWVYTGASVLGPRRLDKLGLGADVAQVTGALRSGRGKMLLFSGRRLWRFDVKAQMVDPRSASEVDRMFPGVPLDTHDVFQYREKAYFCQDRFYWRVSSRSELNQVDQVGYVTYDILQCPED

Row | SMILES | IC50 [1] [µM] | IC50 [2] [µM] | IC50 (Lethal factor [3]) [µM] | IC50 (Interstitial collagenase) [µM] | IC50 (Lethal factor [4]) [µM] | Ki (Lethal factor [4]) [µM]
1 | Cc1cc(N)c2cc(NC(=O)Nc3ccc(C(=O)c4ccccc4)cc3)ccc2n1 | > 100 | 67 | 26 | > 100 | – | –
2 | Cc1cc(N)c2cc(NC(=O)CCc3ccc(F)cc3)ccc2n1 | – | > 100 | > 100 | – | – | –
3 | Cc1cc(N)c2cc(NC(=O)c3cccnc3)ccc2n1 | – | > 100 | > 100 | – | – | –
4 | COc1ccncc1CCC(=O)Nc1ccc2nc(C)cc(N)c2c1 | – | > 100 | > 50 | – | – | –
5 | Cc1cc(N)c2cc(NC(=O)CCc3ccccc3OC(=O)c3ccccc3)ccc2n1 | – | > 100 | > 100 | – | – | –
6 | CCCOc1ccccc1CCC(=O)Nc1ccc2nc(C)cc(N)c2c1 | – | > 100 | > 100 | – | – | –
7 | Cc1cc(N)c2cc(NC(=O)Cc3ccccc3Cl)ccc2n1 | – | > 100 | > 100 | – | – | –
8 | CNC(=O)[C@@H](CCc1ccccc1)NC(=O)[C@@H](CC(=O)NO)CC(C)C | – | – | – | – | 7 | –
9 | Cc1cc(N)c2cc(NC(=O)c3cccc(-c4cnc5ccccc5c4)c3)ccc2n1 | 16 | 45 | 5.7 | > 100 | – | –
10 | Cc1cc(N)c2cc(NC(=O)c3ccc(-c4cncc5ccccc45)cc3)ccc2n1 | 9.4 | 65 | 13 | > 100 | – | –
11 | COc1ccc2[nH]c(C(=O)Nc3ccc4nc(C)cc(N)c4c3)cc2c1 | > 100 | 35 | 44 | – | – | –
12 | Cc1cc(=S)c(O)c(C(=S)NCc2ccc(-c3ccccc3)cc2)o1 | – | – | – | – | 14 | –
13 | COc1cc(Br)ccc1CCC(=O)Nc1ccc2nc(C)cc(N)c2c1 | – | > 100 | 58 | – | – | –
14 | Cc1cc(N)c2cc(NC(=O)Cc3ccccc3)ccc2n1 | – | > 100 | > 100 | – | – | –
15 | COc1ccc(Br)cc1CCC(=O)Nc1ccc2nc(C)cc(N)c2c1 | – | > 100 | > 100 | – | – | –
16 | Cc1cc(N)c2cc(NC(=O)c3cccc(-c4cccc5cccnc45)c3)ccc2n1 | > 100 | 79 | 36 | > 100 | – | –
17 | Cc1cc(N)c2cc(NC(=O)CCc3ccccc3C(F)(F)F)ccc2n1 | > 100 | > 100 | 38 | > 100 | – | –
18 | Cc1cc(N)c2cc(NC(=O)Cc3ccc4c(c3)OCO4)ccc2n1 | – | > 100 | > 100 | – | – | –
19 | Cc1cc(N)c2cc(NC(=O)Nc3ccc4c(c3)OCO4)ccc2n1 | – | 41 | > 100 | – | – | –
20 | Cc1cc(N)c2cc(NC(=O)CCc3ccccc3C)ccc2n1 | – | > 100 | > 100 | – | – | –

Row | SMILES | IC50 [1] [µM] | IC50 [2] [µM] | IC50 (Lethal factor [3]) [µM] | IC50 (Interstitial collagenase) [µM] | IC50 (Lethal factor [4]) [µM] | Ki (Lethal factor [4]) [µM]
21 | COc1ccc(Cl)cc1CCC(=O)Nc1ccc2nc(C)cc(N)c2c1 | – | > 100 | > 100 | – | – | –
22 | COc1ccc(OC)c(CCC(=O)Nc2ccc3nc(C)cc(N)c3c2)c1 | – | > 100 | > 100 | – | – | –
23 | Cc1cc(N)c2cc(NC(=O)c3cccc(-c4ccc(N(C)C)cc4)c3)ccc2n1 | > 100 | 69 | – | – | – | –
24 | COc1cc(Cl)ccc1CCC(=O)Nc1ccc2nc(C)cc(N)c2c1 | – | > 100 | 78 | – | – | –
25 | Cc1cc(N)c2cc(NC(=O)Nc3ccc(C(C)C)cc3)ccc2n1 | – | 62 | 83 | – | – | –
26 | Cc1cc(N)c2cc(NC(=O)c3ccc(N4CCOCC4)cc3)ccc2n1 | – | 27 | > 100 | – | – | –
27 | O=C(N/N=C/c1cc([N+](=O)[O-])ccc1O)c1ccc(O)c(O)c1 | – | – | – | – | – | 1.1
28 | Cc1cc(N)c2cc(NC(=O)Nc3ccc(F)cc3)ccc2n1 | – | 32 | 95 | – | – | –
29 | COc1cccc(CCC(=O)Nc2ccc3nc(C)cc(N)c3c2)c1OC | – | > 100 | > 100 | – | – | –
30 | COc1ncccc1CCC(=O)Nc1ccc2nc(C)cc(N)c2c1 | > 100 | > 100 | 41 | > 100 | – | –
31 | COc1ccc(/C=C/C(=O)Nc2ccc3nc(C)cc(N)c3c2)cc1 | – | > 100 | 55 | – | – | –
32 | COc1ccc(NC(=O)Nc2ccc3nc(C)cc(N)c3c2)cc1 | – | 41 | > 100 | – | – | –
33 | Cc1cc(N)c2cc(NC(=O)COc3ccc(OCc4ccccc4)cc3)ccc2n1 | > 100 | > 100 | 33 | > 100 | – | –
34 | Cc1cc(N)c2cc(NC(=O)c3cccc(-c4cncc5ccccc45)c3)ccc2n1 | 48 | > 100 | 21 | 50 | – | –
35 | COc1ccccc1CNC(=O)Nc1ccc2nc(C)cc(N)c2c1 | – | > 100 | > 100 | – | – | –
36 | Cc1cc(N)c2cc(NC(=O)c3cccc(C(=O)c4ccccc4)c3)ccc2n1 | – | > 100 | 73 | – | – | –
37 | Cc1cc(N)c2cc(NC(=O)c3ccc(-c4cccnc4)cc3)ccc2n1 | > 100 | 23 | 43 | – | – | –
38 | COc1ccccc1/C=C/C(=O)Nc1ccc2nc(C)cc(N)c2c1 | > 100 | > 100 | 46 | > 100 | – | –
39 | Cc1cc(N)c2cc(NC(=O)CCc3ccccc3)ccc2n1 | – | > 100 | > 100 | – | – | –
40 | Cc1cc(N)c2cc(NC(=O)c3ccc(Oc4ccccc4)cc3)ccc2n1 | > 100 | > 100 | 70 | > 100 | – | –

Row | SMILES | IC50 [1] [µM] | IC50 [2] [µM] | IC50 (Lethal factor [3]) [µM] | IC50 (Interstitial collagenase) [µM] | IC50 (Lethal factor [4]) [µM] | Ki (Lethal factor [4]) [µM]
41 | Cc1cc(N)c2cc(NC(=O)c3ccc(-c4cnc5ccccc5c4)cc3)ccc2n1 | 11 | > 100 | 3 | 78 | – | –
42 | Cc1cc(N)c2cc(NC(=O)c3ccc(-c4cccc5cccnc45)cc3)ccc2n1 | 17 | 65 | 11 | > 100 | – | –
43 | Cc1cc(N)c2cc(NC(=O)Nc3ccc(-c4ccccc4)cc3)ccc2n1 | – | 79 | 79 | – | – | –
44 | Cc1cc(N)c2cc(NC(=O)NCc3ccccc3Cl)ccc2n1 | – | > 100 | 61 | – | – | –
45 | CCOc1ccccc1CCC(=O)Nc1ccc2nc(C)cc(N)c2c1 | – | > 100 | > 100 | – | – | –
46 | COc1ccsc1CCC(=O)Nc1ccc2nc(C)cc(N)c2c1 | – | > 100 | > 100 | – | – | –
47 | Cc1cc(N)c2cc(NC(=O)c3ccc(-c4cccc5ncccc45)cc3)ccc2n1 | – | 34 | 10 | – | – | –
48 | Cc1cc(N)c2cc(NC(=O)c3cc4ccccc4o3)ccc2n1 | – | > 100 | 90 | – | – | –
49 | Cc1cc(N)c2cc(NC(=O)c3ccc(-c4ccccc4)cc3)ccc2n1 | > 100 | > 100 | 48 | – | – | –
50 | CCOC(=O)c1ccc(NC(=O)Nc2ccc3nc(C)cc(N)c3c2)cc1 | – | 51 | 87 | – | – | –
51 | Cc1cc(N)c2cc(NC(=O)CCc3ccccc3Cl)ccc2n1 | – | > 100 | > 100 | – | – | –
52 | COc1ccc(CCC(=O)Nc2ccc3nc(C)cc(N)c3c2)cc1 | – | > 100 | > 100 | – | – | –
53 | Cc1cc(N)c2cc(NC(=O)c3cccc(N(C)C)c3)ccc2n1 | – | > 100 | > 100 | – | – | –
54 | Cc1cc(N)c2cc(NC(=O)c3ccco3)ccc2n1 | – | 47 | > 100 | – | – | –
55 | COc1ccccc1CC(=O)Nc1ccc2nc(C)cc(N)c2c1 | – | > 100 | > 100 | – | – | –
56 | COc1cccc(CCC(=O)Nc2ccc3nc(C)cc(N)c3c2)c1 | – | > 100 | > 100 | – | – | –
57 | Cc1cc(N)c2cc(NC(=O)c3cccc(-c4cccc5ncccc45)c3)ccc2n1 | 50 | 68 | 33 | 65 | – | –
58 | Cc1cc(N)c2cc(NC(=O)c3cccc(-c4ccc5ncccc5c4)c3)ccc2n1 | > 100 | 26 | 4.6 | > 100 | – | –
59 | Cc1cc(N)c2cc(NC(=O)Nc3ccc4nc(C)cc(N)c4c3)ccc2n1 [AMINOQUINURIDE] | 100 | 7.2 | 3.2 | 31 | – | –
